UHRF1 MBD2 ctr: UHRF1 methylated DNA binding inhibitors, primary screen, counter-screen for MBD2 inhibitor project, biochemical, TR-FRET, human UHRF1, single concentration | UHRF1 binding to methylated oligo | inhibition, % at 4.4 µM | actives 0.75% (n = 370,000) | AID 687016, 2013; in the data active = inhibition above about 21%;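 note: UHRF1 SRA domain binding a hemimethylated CpG hairpin DNA probe; 0% = median of test compound wells and 100% = reference inhibitor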
Target sequence (Q96T88 whole entry, looked up, the tested form may be a part): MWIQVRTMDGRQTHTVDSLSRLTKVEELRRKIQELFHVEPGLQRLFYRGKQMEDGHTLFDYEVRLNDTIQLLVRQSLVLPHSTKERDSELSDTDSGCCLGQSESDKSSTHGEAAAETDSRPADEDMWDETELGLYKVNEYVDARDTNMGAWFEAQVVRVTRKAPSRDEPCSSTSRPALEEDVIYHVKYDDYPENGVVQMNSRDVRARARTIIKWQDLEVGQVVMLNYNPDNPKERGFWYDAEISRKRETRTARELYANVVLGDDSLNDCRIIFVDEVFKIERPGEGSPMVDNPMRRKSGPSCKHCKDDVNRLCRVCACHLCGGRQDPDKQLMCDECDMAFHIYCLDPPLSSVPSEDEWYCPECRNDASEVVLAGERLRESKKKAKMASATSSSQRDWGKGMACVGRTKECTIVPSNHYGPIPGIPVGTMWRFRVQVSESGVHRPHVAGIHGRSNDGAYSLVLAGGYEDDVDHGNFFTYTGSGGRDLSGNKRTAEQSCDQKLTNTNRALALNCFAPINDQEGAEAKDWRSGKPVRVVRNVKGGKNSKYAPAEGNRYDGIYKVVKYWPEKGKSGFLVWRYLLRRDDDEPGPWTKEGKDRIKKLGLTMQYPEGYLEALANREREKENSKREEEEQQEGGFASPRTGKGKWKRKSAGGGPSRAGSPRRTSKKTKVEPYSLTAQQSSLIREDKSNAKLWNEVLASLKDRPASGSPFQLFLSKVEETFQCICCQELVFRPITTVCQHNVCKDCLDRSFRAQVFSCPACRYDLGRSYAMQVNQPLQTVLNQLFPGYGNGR
MBD2 inh: inhibitors of MBD2 binding to methylated DNA, primary screen, biochemical, TR-FRET, DNA-binding domain, human. Methyl-CpG-binding domain protein 2 (Homo sapiens), Q9UBB5. MBD2 binding to methylated oligonucleotide. inhibition, % at 4.4 µM. actives 0.31% (n = 370,000). AID 686964, 2013; in the data active = inhibition above about 13%
TDP2 inh: human TDP2 enzyme inhibitors, primary screen, biochemical, epi absorbance, recombinant enzyme; T5PNP hydrolysis, p-nitrophenol absorbance 415 nm; actives 0.34% (n = 370,000); inhibition, % at 12.8 µM;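 active = inhibition above the mean of all tested compounds plus 3 SD, set per campaign, cut at about 25% in these data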;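 note: 0% = DMSO with enzyme and 100% = buffer with substrate but no TDP2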
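Test system: human TDP2 enzyme; Input: 120 nM TDP2 per well; Buffer or medium: Mg2+-containing Tris-HCl buffer, pH 7.5; Reagent: 5 mM T5PNP; Dosing: 12.8 µM single point, 1% DMSO; Incubation: reaction 2 h, 37 °C; Detection: p-Nitrophenol epi absorbance; Read-out: % inhibition relative to enzyme-containing and enzyme-free wells; Replicates: single well per compound.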
LEDGF integ inh: blockers of LEDGF/p75-dependent integrase strand transfer – biochemical, TR-FRET, high throughput, primary screen; TR-FRET IN-LEDGF/p75 DNA integration, Eu/Cy5; actives 0.64% (n = 370,000); HIV-1 integrase (with human LEDGF/p75); inhibition, % at 3.7 µM;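 active = inhibition above the screen-wide mean plus 3 SD, cut at about 13% in these data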;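 note: signal is the Cy5 over europium emission ratio at 671 and 618 nm; 0% = plate median of compound wells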
Active calls of the source: *; ! = not active in a repeat. In the library only some 1.6% were active in any assay of this set; here they are far more common.

SMILES	UHRF1 MBD2 ctr	MBD2 inh	TDP2 inh	LEDGF integ inh
COC(=O)C(O)(c1c[nH]c2ccccc12)C(F)(F)F (stereo not given)	-2.2	0.4	6.1	-1.5
O=P(O)(O)Oc1ccccc1P(=O)(c1ccccc1)c1ccccc1	0.6	-1.2	-10.1	2.9
COc1ccc(/C=C2/C(=O)N(Cc3ccco3)C(=O)N(C(C)C)C2=O)cc1	31.7*	0.6	-8.6	32.8*
CC(C)CC1C(C#N)=C(N)Oc2c1c(=O)oc1ccccc21 (stereo not given)	75.7*	-2.1	7.5	6.8
CCOP(=O)(C(NC(=O)c1ccccc1Cl)=C(Cl)Cl)c1ccccc1 (stereo not given)	-1.7	-1.0	-3.1	-1.3
O=C1NCN(c2ccccc2)C12CCN(C(c1cc3ccccc3o1)c1nnnn1C1CCCCC1)CC2 (stereo not given)	23.4*	7.7	5.0	-1.6
COC(=O)C1=C(c2ccccc2OCc2ccccc2)C[C@@H]2CC[C@H]1N2C(=O)NCCOc1ccc(OC)cc1	2.1	1.1	-10.7	-0.5
O=C1NC(=O)N(Cc2ccco2)C(=O)/C1=C\c1cccn1CCOc1ccc(Cl)cc1	54.9*	2.3	15.7	61.4*
CN(C)[C@@H]1C(=O)C(C(N)=O)=C(O)[C@@]2(O)C(=O)C3=C(O)c4c(O)cccc4[C@@](C)(O)[C@H]3[C@H](O)[C@@H]12	66.5*	35.0*	12.3	60.6*
COc1ccc(C(=O)c2nc3ccccc3n2C(C)C)cc1	-3.0	-3.2	-1.3	-4.0
Clc1ccc(CNCCc2ccc3c(c2)OCO3)cc1	-0.9	-0.3	7.8	3.2
CCCCCn1c(N)c(C(=O)NCc2cccs2)c2nc3ccccc3nc21	-3.2	-2.9	-10.3	1.0
CN1OC[C@@H]2CN3C4(C[C@@H]21)c1ccccc1C3(c1ccccc1)c1ccccc14	0.1	1.4	-2.1	-2.3
c1cncc(-c2ccc3n2Cc2cnnn2-c2ccccc2-3)c1	-0.1	-3.4	-8.4	1.9
CN1CCN(c2nc(Cl)ncc2F)CC1	1.1	-3.0	-10.6	2.8
CC(C)C(CN1CCC(C)(c2cccc(O)c2)[C@@H](C)C1)NC(=O)C1Cc2ccc(O)cc2CN1 (stereo not given in full)	0.7	-1.0	2.0	1.0
Fc1ccc(CCNCc2ccc(Br)cc2)cc1	34.7*	1.6	4.5	1.6
CC(Cc1cccs1)NCc1ccccc1 (stereo not given)	29.3*	0.0	-2.5	-1.5
ClC1C(Cl)C(Cl)C(Cl)C(Cl)C1Cl (stereo not given)	-1.4	9.0	2.9	1.7
CCc1ccc(N2C(=O)NC(=O)/C(=C/c3cccn3CCOc3ccc(C)cc3)C2=O)cc1	0.2	1.5	3.0	-1.8
O=C1NC(=O)N(c2ccccc2F)C(=O)/C1=C/c1ccc(Sc2nc3ccccc3[nH]2)o1	9.0	-5.0	10.3	22.4*
O=C1C2CCCN2C(c2cccs2)N1c1ccccn1 (stereo not given)	-2.6	1.9	-11.6	-5.5
O=P(O)(Oc1ccccc1)c1ccccc1	20.9*	8.0	2.8	5.6
COC(=O)[C@@]1(C#N)[C@@H]2C=CC(C(C)=O)=CN2[C@@H](C(N)=O)[C@@H]1c1ccc(F)cc1	24.7*	-3.5	3.3	0.0
Cn1c(O)c(/C=C2\C=c3ccccc3=NC2=O)c(=O)n(C)c1=O	75.4*	-4.8	11.6	-2.4
SMILES	UHRF1 MBD2 ctr	MBD2 inh	TDP2 inh	LEDGF integ inh
O=C(O)COc1ccc(Cl)cc1Cl	-0.5	0.7	0.3	2.4
COC(=O)C1=C(c2ccc(S(C)(=O)=O)cc2)C[C@@H]2CC[C@H]1N2C(=O)N1CCC(O)CC1	0.2	-0.7	-3.2	2.2
CCCCN1C(=O)C(C2c3ccccc3C(=O)N2Cc2ccccc2)C(=O)NC1=S (stereo not given)	-0.3	-2.1	8.1	-2.8
CCn1nc(/C=C/c2ccccc2)nc2c(=O)n(C)c(=O)nc1-2	7.4	5.4	79.2*	-35.2
O=C1NC(=O)N(c2cccc(Cl)c2)C(=O)/C1=C\c1ccc(Sc2nc3ccccc3[nH]2)o1	11.8	-0.7	0.4	19.5*
O=C(O)c1cccc2c1NC(C(=O)O)C1CC(Sc3ccccc3[N+](=O)[O-])C(Cl)C21 (stereo not given)	62.1*	20.6*	16.8	52.3*
COc1cc2c(cc1O)C[C@H]1NCCc3cc4c(c-2c31)OCO4	30.5*	22.6*	-10.2	1.3
O=C1NC(=O)[C@]2(Cc3ccccc3N3CCN(c4ccccc4)CC32)C(=O)N1c1ccccc1 (stereo not given in full)	0.7	-0.9	-19.6	5.9
N#Cc1ccc(NC(=S)N2Cc3ccc(Br)cc3-n3nncc3C2)cc1	-0.7	-2.2	1.8	-5.3
O=C(NC(=S)N1C[C@H]2C[C@H](C1)c1cccc(=O)n1C2)c1ccc(Cl)cc1Cl	90.8*	3.7	0.3	0.2
COC(=O)C1=C(c2c(C)noc2C)C[C@@H]2CC[C@H]1N2C(=O)N1CCCCC1	-1.6	-3.4	5.2	-2.6
CN1C(=O)[C@@]23C[C@]4(c5c[nH]c6ccccc56)c5ccccc5N(S(=O)(=O)c5ccccc5)[C@@H]4N2C(=O)[C@@H]1SS3	-19.9	-0.8	6.2	0.7
N#CC1=C(N)Oc2c(c(=O)oc3ccccc23)C1c1ccc(OC(=O)N2CCOCC2)cc1 (stereo not given)	37.5*	3.8	-3.8	1.5
COC(=O)C1=C(c2ccc(F)cc2OCc2ccccc2)C[C@@H]2CC[C@H]1N2C(=O)NCCN1CCOCC1	-2.8	2.5	-0.3	19.4*
NCC(CC(=O)O)c1ccc(Cl)cc1 (stereo not given)	24.9*	8.9	2.2	0.5
CN1CCC2(CC1)C(C#N)=C(N)NC(S)=C2C#N	-7.4	-5.6	30.4*!	-0.7
COC(=O)C1=C(c2ccc(-c3ccccc3)c(F)c2)C[C@@H]2CC[C@H]1N2C(=O)NCCc1ccccc1	0.2	-2.5	-23.6	1.6
COc1ccc(CCNCc2ccsc2)cc1OC	1.5	1.6	-2.7	-5.3
O=C1NC(=O)N(c2ccccc2)C(=O)/C1=C/c1coc2ccc(O)cc2c1=O	27.4*	5.2	4.8	7.9
C=CCN1C(=O)NC(=O)/C(=C\c2ccc(-c3ccccc3[N+](=O)[O-])o2)C1=O	55.8*	3.4	12.0	3.8
Nc1cccc(SC2CC(=O)N(c3ccc(Cl)cc3C(=O)c3ccccc3)C2=O)c1 (stereo not given)	28.0*	-3.6	-1.2	-3.2
